Values after ≈ are worked out from the molar mass of the structure shown.
Key:
Staphylococcus aureus = assay: Antibacterial activity against tetracycline-resistant Staphylococcus aureus R2507 assessed as growth inhibition; type: functional
Escherichia coli [1] = assay: Antibacterial activity against tetracycline-resistant Escherichia coli 1-849 assessed as growth inhibition; type: functional
Escherichia coli [2] = assay: Antibacterial activity against tetracycline-sensitive Escherichia coli ATCC 25922 assessed as growth inhibition; type: functional
[3] = Cytotoxicity against human A549 cells assessed as cell viability at 10 uM after 2 days by Alamar Blue assay relative to control; type: cell-based; settings: read-out: Activity
Outline: (§1)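 Resazurin (AlamarBlue) read-out of residual metabolic activity. A549 grown in DMEM/F-12 Kaighn's and IMR 90 in MEM/EBSS, both with 10% heat-inactivated FBS, penicillin/streptomycin and 2 mM L-glutamine. Seeded at 2 × 10^3 cells/well, held 24 h at 37 °C in 5% CO2, then exposed to 10 μM final for 2 days. Controls: 1.5 mM H2O2 and 10 μg/ml actinomycin D.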

[4] = Cytotoxicity against human IMR90 cells assessed as cell viability at 10 uM after 2 days by Alamar Blue assay relative to control; type: cell-based; settings: IMR-90 cells, read-out: Activity; outline: as §1
[5] = Stability of the compound in DMSO at -20 degC at 3 mM after 12 months by HPLC analysis; type: physicochemical; settings: 8766 h, 3000 µM

| SMILES | MIC (Staphylococcus aureus) [µg/mL] | MIC (Escherichia coli [1]) [µg/mL] | MIC (Escherichia coli [2]) [µg/mL] | viability at 48 h, 10 µM [3] [%] | viability at 48 h, 10 µM [4] [%] | Stability [5] |
| --- | --- | --- | --- | --- | --- | --- |
| C[C@H]1c2ccc(N)c(O)c2C(=O)C2=C(O)[C@]3(O)C(=O)C(C(N)=O)=C(O)[C@@H](N(C)C)[C@@H]3[C@@H](O)[C@@H]21 | 4 (≈ 8.71 µM) | 2 (≈ 4.35 µM) | 1 (≈ 2.18 µM) |  |  |  |
| CON(CC(=O)Nc1ccc2c(c1O)C(=O)C1=C(O)[C@]3(O)C(=O)C(C(N)=O)=C(O)[C@@H](N(C)C)[C@@H]3[C@@H](O)[C@@H]1[C@H]2C)[C@@H]1O[C@H](CO)[C@@H](O)[C@H](O)[C@H]1N | 32 (≈ 45.2 µM) | 32 (≈ 45.2 µM) | 8 (≈ 11.3 µM) | 95.6 | 102 |  |
| CONCC(=O)Nc1ccc2c(c1O)C(=O)C1=C(O)[C@]3(O)C(=O)C(C(N)=O)=C(O)[C@@H](N(C)C)[C@@H]3[C@@H](O)[C@@H]1[C@H]2C | 4 (≈ 7.32 µM) | 8 (≈ 14.6 µM) | 4 (≈ 7.32 µM) | 95.9 | 99.2 |  |
| CON(CC(=O)Nc1ccc2c(c1O)C(=O)C1=C(O)[C@]3(O)C(=O)C(C(N)=O)=C(O)[C@@H](N(C)C)[C@@H]3[C@@H](O)[C@@H]1[C@H]2C)[C@H]1O[C@H](CO)[C@@H](O)[C@H](O)[C@H]1N | 4 (≈ 5.65 µM) | 4 (≈ 5.65 µM) | 4 (≈ 5.65 µM) | 99.1 | 94.6 | Stable |
| CON(CC(=O)Nc1ccc2c(c1O)C(=O)C1=C(O)[C@]3(O)C(=O)C(C(N)=O)=C(O)[C@@H](N(C)C)[C@@H]3[C@@H](O)[C@@H]1[C@H]2C)[C@H]1CC[C@H](N(C)C)[C@@H](C)O1 | 16 (≈ 23.3 µM) | 32 (≈ 46.5 µM) | 4 (≈ 5.82 µM) | 96.9 | 101 |  |
| CON(CC(=O)Nc1ccc2c(c1O)C(=O)C1=C(O)[C@]3(O)C(=O)C(C(N)=O)=C(O)[C@@H](N(C)C)[C@@H]3[C@@H](O)[C@@H]1[C@H]2C)[C@@H]1O[C@H](CO)[C@@H](O)[C@H](O)[C@H]1NC(=O)C(F)(F)F | 16 (≈ 19.9 µM) | 32 (≈ 39.8 µM) | 4 (≈ 4.98 µM) | 98.7 | 109 |  |
| CON(CC(=O)Nc1ccc2c(c1O)C(=O)C1=C(O)[C@]3(O)C(=O)C(C(N)=O)=C(O)[C@@H](N(C)C)[C@@H]3[C@@H](O)[C@@H]1[C@H]2C)C1O[C@H](CO)[C@@H](O)[C@H](OC(C)C(=O)O)[C@H]1NC(C)=O (mixture of isomers) | 16 | 32 | 8 | 97.7 | 104 |  |
| CON(CC(=O)Nc1ccc2c(c1O)C(=O)C1=C(O)[C@]3(O)C(=O)C(C(N)=O)=C(O)[C@@H](N(C)C)[C@@H]3[C@@H](O)[C@@H]1[C@H]2C)C1O[C@H](CO)[C@@H](O)[C@H](O)[C@@H]1N (mixture of isomers) | 32 | 32 | 4 | 97.1 | 98.9 |  |
| CON(CC(=O)Nc1ccc2c(c1O)C(=O)C1=C(O)[C@]3(O)C(=O)C(C(N)=O)=C(O)[C@@H](N(C)C)[C@@H]3[C@@H](O)[C@@H]1[C@H]2C)C1OC[C@@H](O)[C@@H](O)[C@@H]1O (mixture of isomers) | 32 | 64 | 8 | 97.2 | 102 |  |
| CON(CC(=O)Nc1ccc2c(c1O)C(=O)C1=C(O)[C@]3(O)C(=O)C(C(N)=O)=C(O)[C@@H](N(C)C)[C@@H]3[C@@H](O)[C@@H]1[C@H]2C)C1OC[C@H](O)[C@@H]1O (mixture of isomers) | 32 | 64 | 4 | 98.2 | 99.3 |  |
| C=CCOC(=O)N[C@H]1C(N(CC(=O)Nc2ccc3c(c2O)C(=O)C2=C(O)[C@]4(O)C(=O)C(C(N)=O)=C(O)[C@@H](N(C)C)[C@@H]4[C@@H](O)[C@@H]2[C@H]3C)OC)O[C@H](CO)[C@@H](O)[C@@H]1O (mixture of isomers) | 8 | 16 | 8 | 98.8 | 97.6 |  |
| C[C@H]1c2cccc(O)c2C(=O)C2=C(O)[C@]3(O)C(=O)C(C(N)=O)=C(O)[C@@H](N(C)C)[C@@H]3[C@@H](O)[C@@H]21.O [DOXYCYCLINE] | 2 | 8 | 1 |  |  |  |

— ChEMBL document CHEMBL2417477, “Synthesis and antibacterial activity of doxycycline neoglycosides” (J Nat Prod, 2013)
